Assay results taken from ChEMBL document CHEMBL4190282, “The Conjugated Double Bond of Coniferyl Aldehyde Is Essential for Heat Shock Factor 1 Mediated Cytotoprotection” (J Nat Prod, 2017).
Activity calls are given as the source filed them. The calls are words filed in the database; no cut-off is given here.

How the values were obtained:
L132 [1] = assay: Cytoprotective activity against cisplatin-induced PARP cleavage in human L-132 cells at 3 uM pretreated for 1 hr followed by cisplatin addition measured after 24 hrs by immunoblotting analysis; type: functional, cell-based
Method in brief: (§1)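 Human embryonic lung L132 cells in RPMI with 10% FBS. 1 h pretreatment at 3 μM, then 0.5 μM paclitaxel or 20 μM cisplatin for 24 h, or 10 Gy 137Cs γ-rays (3.81 Gy/min) for 48 h. Cleaved PARP and caspase-3 immunoblotted (ECL); bands normalized to loading control, fold-change vs negative control, ≥3 independent experiments.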

MEF [2] = assay: Cytoprotective activity against paclitaxel-induced PARP cleavage in HSF1 deficient MEF at 3 uM pretreated for 1 hr followed by paclitaxel addition measured after 24 hrs by immunoblotting analysis; type: functional, cell-based; settings: Mus musculus
Method in brief: (§2)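 HSF1+/+ or HSF1−/− MEFs in DMEM with heat-inactivated 10% FBS, nonessential amino acids, glutamine, HEPES, 37 °C, 5% CO2. 1 h pretreatment at 3 μM, then 0.5 μM paclitaxel or 20 μM cisplatin for 24 h, or 10 Gy 137Cs γ-rays (3.81 Gy/min) for 48 h. Cleaved PARP and caspase-3 immunoblotted; bands normalized to loading control, fold-change vs negative control, ≥3 independent experiments.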

L132 [3] = assay: Cytoprotective activity against paclitaxel-induced cell death in human L-132 cells at 3 uM pretreated for 1 hr followed by paclitaxel addition measured after 24 hrs by FACS analysis; type: functional, cell-based
Method in brief: (§3)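 L132 cells in RPMI with 10% FBS. 1 h pretreatment at 3 μM, then 0.5 μM paclitaxel or 20 μM cisplatin for 24 h, or 10 Gy γ-rays for 48 h. Cells trypsinized, washed, stained with propidium iodide and analysed by flow cytometry. Means ± SD of ≥3 independent experiments, fold-change vs negative control.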

[4] = target: T1, Heat shock factor protein 1 (Homo sapiens) (UniProt Q00613); assay: Induction of HSF1 phosphorylation at Ser326 residue in human L-132 cells at 3 uM after 12 hrs by immunoblotting analysis; type: cell-based
T1 sequence (whole entry): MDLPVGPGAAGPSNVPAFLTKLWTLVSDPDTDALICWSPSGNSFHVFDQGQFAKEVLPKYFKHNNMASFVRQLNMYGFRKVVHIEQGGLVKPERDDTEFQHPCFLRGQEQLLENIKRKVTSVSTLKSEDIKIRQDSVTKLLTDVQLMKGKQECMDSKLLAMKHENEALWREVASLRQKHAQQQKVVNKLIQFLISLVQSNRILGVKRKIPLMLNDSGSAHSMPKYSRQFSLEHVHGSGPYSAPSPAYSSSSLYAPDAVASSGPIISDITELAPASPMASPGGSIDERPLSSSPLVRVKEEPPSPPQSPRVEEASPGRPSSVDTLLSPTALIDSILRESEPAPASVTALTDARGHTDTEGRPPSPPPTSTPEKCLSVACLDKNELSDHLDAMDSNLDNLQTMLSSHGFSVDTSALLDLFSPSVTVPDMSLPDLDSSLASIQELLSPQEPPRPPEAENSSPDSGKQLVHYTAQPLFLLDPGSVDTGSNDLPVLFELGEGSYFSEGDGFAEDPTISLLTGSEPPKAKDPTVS
Method in brief: (§4)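 L132 cells treated at 3 μM for 12 h, or at various doses for 12 h, or at 3 μM over a time course. Lysates resolved by SDS-PAGE, blotted to nitrocellulose, milk-blocked, primary antibodies 18 h at 4 °C, ECL detection. HSP27, HSP70 and Ser326-phospho-HSF1 bands normalized to loading control; ≥3 independent experiments; celastrol 1 μM positive control.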

L132 [5] = assay: Cytoprotective activity against cisplatin-induced cell death in human L-132 cells at 3 uM pretreated for 1 hr followed by cisplatin addition measured after 24 hrs by FACS analysis; type: functional, cell-based; method in brief: as §3
Mus musculus [6] = assay: Protection against IR-induced reduction of food and water intake in ICR mouse at 5 to 10 mg/kg, ip administered once before and three times after 7 Gy irradiation measured daily for 30 days; type: functional, organism-based
Method in brief: (§5)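 Female ICR mice (5–6 weeks, 25–30 g) given 7 Gy whole-body IR; dosed ip at 5 or 10 mg/kg once before and three times after IR, DMSO stock diluted in modified PBS. Survival days and radiation sickness signs checked twice daily; 10 mice per group.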

Mus musculus [7] = assay: Protection against IR-induced irritability in ICR mouse at 5 to 10 mg/kg, ip administered once before and three times after 7 Gy irradiation measured daily for 30 days; type: functional, organism-based; method in brief: as §5
L132 [8] = assay: Cytoprotective activity against cisplatin-induced caspase3 cleavage in human L-132 cells at 3 uM pretreated for 1 hr followed by cisplatin addition measured after 24 hrs by immunoblotting analysis; type: functional, cell-based; method in brief: as §1
Mus musculus [9] = assay: Protection against IR-induced reduction in circulating WBCs in ICR mouse at 10 mg/kg, ip administered once before and three times after 4.5 Gy irradiation measured after 9 days; type: functional, organism-based
Method in brief: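 Female ICR mice (5–6 weeks) given 4.5 Gy whole-body IR, dosed ip at 10 mg/kg once before and three times after IR; 5 per group, sacrificed day 9. BM cellularity from H&E (hematopoietic cells per 200×200 μm area); peripheral WBC, lymphocytes, neutrophils; Ki67 IHC counted in five fields per femur; relative spleen weight vs control. Means ± SD, Student's t test.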

[10] = target: T1, Heat shock factor protein 1 (Homo sapiens); assay: Activation of HSF1 in human L132 cells assessed as increase in HSP70 protein levels at 3 uM after 12 hrs by immunoblotting analysis; type: cell-based; method in brief: as §4
Mus musculus [11] = assay: Protection against IR-induced mortality in ICR mouse assessed as increase in mean survival days at 5 to 10 mg/kg, ip administered once before and three times after 7 Gy irradiation measured daily for 30 days; type: functional, organism-based; method in brief: as §5
MEF [12] = assay: Cytoprotective activity against paclitaxel-induced caspase3 cleavage in HSF1 deficient MEF at 3 uM pretreated for 1 hr followed by paclitaxel addition measured after 24 hrs by immunoblotting analysis; type: functional, cell-based; settings: Mus musculus; method in brief: as §2
L132 [13] = assay: Cytoprotective activity against IR-induced caspase3 cleavage in human L-132 cells at 3 uM pretreated for 1 hr followed by 10 Gy irradiation measured after 48 hrs by immunoblotting analysis; type: functional, cell-based; method in brief: as §1
[14] = target: T1, Heat shock factor protein 1 (Homo sapiens); assay: Activation of HSF1 in human L132 cells assessed as increase in HSP70 protein levels at 1 to 3 uM after 12 hrs by immunoblotting analysis; type: cell-based; method in brief: as §4
MEF [15] = assay: Cytoprotective activity against IR-induced PARP cleavage in HSF1 deficient MEF at 3 uM pretreated for 1 hr followed by 10 Gy irradiation measured after 48 hrs by immunoblotting analysis; type: functional, cell-based; settings: Mus musculus; method in brief: as §2
L132 [16] = assay: Cytoprotective activity against paclitaxel-induced caspase3 cleavage in human L-132 cells at 3 uM pretreated for 1 hr followed by paclitaxel addition measured after 24 hrs by immunoblotting analysis; type: functional, cell-based; method in brief: as §1
L132 [17] = assay: Cytoprotective activity against IR-induced cell death in human L-132 cells at 3 uM pretreated for 1 hr followed by 10 Gy irradiation measured after 48 hrs by FACS analysis; type: functional, cell-based; method in brief: as §3
NCI-H460 = assay: Upregulation of HSF1 protein level in human NCI-H460 cells at 10 to 30 uM after 12 hrs by Western blot analysis; type: functional, cell-based
Method in brief: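 NCI-H460 cells treated 12 h at 10 or 30 μM; HSF1, HSP27 and HSP70 detected by Western blot.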

L132 [18] = assay: Cytoprotective activity against paclitaxel-induced PARP cleavage in human L-132 cells at 3 uM pretreated for 1 hr followed by paclitaxel addition measured after 24 hrs by immunoblotting analysis; type: functional, cell-based; method in brief: as §1

Activity [4] | Activity [10] | Activity [14] | SMILES | Activity (L132 [1]) | Activity (MEF [2]) | Activity (L132 [3]) | Activity (L132 [5]) | Activity (Mus musculus [6]) | Activity (Mus musculus [7]) | Activity (L132 [8]) | Activity (Mus musculus [9]) | Activity (Mus musculus [11]) | Activity (MEF [12]) | Activity (L132 [13]) | Activity (MEF [15]) | Activity (L132 [16]) | Activity (L132 [17]) | Activity (NCI-H460) | Activity (L132 [18])
Active | Active | Active | COc1cc(/C=C/CO)ccc1O [CONIFERYL ALCOHOL] | Active | inactive | Active | Active | Active | Active | Active | Active | Active | inactive | Active | inactive | Active | Active | Active | Active
Active | Active | Active | COc1cc(/C=C/C=O)ccc1O [CONIFERYL ALDEHYDE] | Active | inactive | Active | Active | Active | Active | Active | Active | Active | inactive | Active | inactive | Active | Active | Active | Active
